The target in one test is T1, Myeloblastin (Mus musculus, UniProt Q61096).
T1 sequence (Q61096 whole entry): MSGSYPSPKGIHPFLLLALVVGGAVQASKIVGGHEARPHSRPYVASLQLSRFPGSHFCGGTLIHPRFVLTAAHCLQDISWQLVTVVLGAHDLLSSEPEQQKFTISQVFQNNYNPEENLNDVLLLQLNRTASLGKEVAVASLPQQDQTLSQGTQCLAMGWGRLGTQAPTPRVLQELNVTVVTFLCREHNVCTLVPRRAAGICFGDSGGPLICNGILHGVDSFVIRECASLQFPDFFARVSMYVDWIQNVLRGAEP
Description: Inhibition of proteinase-3 activation in beta-estradiol differentiated mouse EcoM-G cells after 24 hrs. The test is classed as cell-based. In a few lines: (§1)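 EcoM-G cells (cultures <3 months old) washed and seeded at 0.5×10^6 cells/ml without β-estradiol. After 24 h, compound added in Me₂SO (final 0.5%), then cells differentiated a further 24 h, harvested and lysed. NE assayed with 400 μM MeOSuc-AAPV-AMC, CG with 1 mM Suc-AAPF-pNA (405 nm, 5 min), Pr-3 with 10 μM internally quenched substrate (ex 328/em 393 nm), all from the same lysates. IC50 from four-parameter Hill fit.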

Test [1] has as its target T2, Cathepsin G (Homo sapiens, UniProt P08311).
T2 sequence (P08311 whole entry): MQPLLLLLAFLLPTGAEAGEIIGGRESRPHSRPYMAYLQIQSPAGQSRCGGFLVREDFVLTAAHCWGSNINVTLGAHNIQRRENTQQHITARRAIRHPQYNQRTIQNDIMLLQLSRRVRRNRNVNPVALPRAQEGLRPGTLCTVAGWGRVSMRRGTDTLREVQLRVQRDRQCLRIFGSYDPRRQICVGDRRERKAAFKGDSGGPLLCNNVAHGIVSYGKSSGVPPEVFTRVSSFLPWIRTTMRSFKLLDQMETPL
Description: Inhibition of cathepsin G in human U937 cells. The test is classed as cell-based, U-937.

Test [2] concerns the target T2, Cathepsin G. In words: Blockade of cathepsin G processing in human U937 cells by densitometry. The test is classed as cell-based, U-937. Summed up:
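U937 cells washed, plated at 2×10^6 cells/ml in methionine/glutamine-free RPMI, inhibitor or 0.5% Me₂SO added during 30 min starvation, pulsed with [³⁵S]methionine (10 μCi/ml) 30 min, re-seeded in complete medium with inhibitor and chased 3 h. Lysates bound to aprotinin-agarose 1 h at room temperature, SDS-PAGE and fluorography. CG band quantitated by densitometry as % inhibition vs vehicle.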

The target in test [3] is T3, Neutrophil elastase (Homo sapiens) (UniProt P08246).
T3 sequence (whole entry): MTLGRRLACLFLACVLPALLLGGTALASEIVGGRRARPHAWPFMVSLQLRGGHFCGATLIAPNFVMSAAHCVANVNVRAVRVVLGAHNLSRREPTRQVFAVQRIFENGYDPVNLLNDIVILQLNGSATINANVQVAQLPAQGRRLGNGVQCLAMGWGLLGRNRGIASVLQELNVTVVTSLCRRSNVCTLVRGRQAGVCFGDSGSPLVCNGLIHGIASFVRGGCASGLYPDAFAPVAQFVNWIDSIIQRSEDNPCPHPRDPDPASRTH
The note with it: U-937, 1 uM.

The next test relates to U-937. In words: Cytotoxicity against human U937 cells at 30 uM after 72 hrs annexin-V propidium iodide method. The test is classed as functional. Summed up:
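U937 plated at 0.4×10^6 cells/ml, compound in Me₂SO (final 0.5%). Cells harvested and re-seeded every 24 h in medium with freshly added inhibitor, for 72 h. Viability by annexin V-FITC/propidium iodide two-colour flow cytometry; cells negative for both stains counted viable.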

The target in test [4] is T4, Cathepsin G (Mus musculus) (UniProt P28293).
T4 sequence (whole entry): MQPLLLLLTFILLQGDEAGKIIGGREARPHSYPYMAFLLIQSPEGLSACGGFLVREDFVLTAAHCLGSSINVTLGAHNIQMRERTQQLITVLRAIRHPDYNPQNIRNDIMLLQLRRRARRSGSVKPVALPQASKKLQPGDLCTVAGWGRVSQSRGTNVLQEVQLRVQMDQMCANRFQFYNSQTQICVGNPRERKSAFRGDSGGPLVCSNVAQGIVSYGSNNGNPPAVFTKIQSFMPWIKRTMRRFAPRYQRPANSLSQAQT
In words: Inhibition of cathepsin G activity in beta-estradiol differentiated mouse EcoM-G cells at 10 uM after 24 hrs in the absence of estradiol. The test is classed as cell-based. Summed up: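 EcoM-G cells seeded without β-estradiol to differentiate. 10 μM compound or vehicle added 24 h after estrogen removal, and aliquots taken over time up to 3 days. CG activity in extracts measured with 1 mM Suc-Ala-Ala-Pro-Phe-pNA, absorbance at 405 nm over 5 min, in 100 mM Tris pH 7.5, 1 M NaCl.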

The target in the next test is Dipeptidyl peptidase 1 (Homo sapiens, UniProt P53634). In words: Inhibition of human recombinant cathepsin C after 10 mins. Summed up: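 Recombinant human cathepsin C at 1 nM in 25 mM MES pH 6.0, 50 mM NaCl, 5 mM DTT, with 50 μM Gly-Arg-AMC (twice Km). Enzyme preincubated with inhibitor 10 min, then substrate added, at room temperature. Fluorogenic AMC release.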
Sequence of Dipeptidyl peptidase 1 (P53634 25-134 limits assumed): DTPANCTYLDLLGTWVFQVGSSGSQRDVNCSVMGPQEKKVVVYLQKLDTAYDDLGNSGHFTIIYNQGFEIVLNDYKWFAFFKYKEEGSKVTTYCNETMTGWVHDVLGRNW
Sequence of Dipeptidyl peptidase 1 (P53634 231-394 limits assumed): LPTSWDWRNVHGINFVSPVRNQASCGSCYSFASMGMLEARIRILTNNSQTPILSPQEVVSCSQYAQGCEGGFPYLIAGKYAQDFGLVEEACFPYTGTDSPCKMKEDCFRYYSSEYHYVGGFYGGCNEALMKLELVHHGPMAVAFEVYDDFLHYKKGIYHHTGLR
Sequence of Dipeptidyl peptidase 1 (P53634 395-463 limits assumed): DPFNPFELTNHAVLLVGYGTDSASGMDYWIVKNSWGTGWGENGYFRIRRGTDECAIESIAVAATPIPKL

A further test concerns the target T5, Neutrophil elastase (Mus musculus, UniProt Q3UP87).
T5 sequence (Q3UP87 whole entry): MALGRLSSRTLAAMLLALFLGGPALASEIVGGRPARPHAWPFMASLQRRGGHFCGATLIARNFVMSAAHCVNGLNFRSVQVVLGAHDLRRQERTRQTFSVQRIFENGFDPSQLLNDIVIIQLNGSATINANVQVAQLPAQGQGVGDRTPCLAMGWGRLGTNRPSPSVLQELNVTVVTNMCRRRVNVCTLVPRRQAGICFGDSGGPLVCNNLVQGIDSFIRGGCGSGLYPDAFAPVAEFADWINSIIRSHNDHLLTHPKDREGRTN
Description: Inhibition of neutrophil elastase activation in beta-estradiol differentiated mouse EcoM-G cells after 24 hrs. The test is classed as cell-based. Summed up:
as §1

Calls of active or inactive are those of the source. No cut-off for these calls is given here.

As usually defined, the IC50 is the concentration at which inhibition is half-maximal. One may read the inhibition as how much of the control response was suppressed. A lower inhibition goes with little suppression.

For the compound `N#C[C@@]1(NC(=O)[C@@H](N)Cc2cccs2)C[C@@H]1c1ccccc1.O=C(O)C(F)(F)F`, the IC50 at Myeloblastin was 140 nM; on Cathepsin G [1] it was greater than 50000 nM; against Cathepsin G [2], 150 nM; on Dipeptidyl peptidase 1 it was 14 nM; on Neutrophil elastase, 160 nM. The compound further showed an inhibition in test [3] greater than 90%. The compound also registered an Activity in the test with U-937 of 100%. In addition, in test [4], the result was Active.

The record behind these values is ChEMBL document CHEMBL1156470, “Inhibition of the activation of multiple serine proteases with a cathepsin C inhibitor requires sustained exposure to prevent pro-enzyme processing” (J Biol Chem, 2007).
